Reference: ChEMBL document CHEMBL3868603, “Synthesis and evaluation of naphthyl bearing 1,2,3-triazole analogs as antiplasmodial agents, cytotoxicity and docking studies” (Bioorg Med Chem, 2017)

Legend:
Plasmodium falciparum [1] = experiment: Antiplasmodial activity against pyrimethamine-resistant Plasmodium falciparum Dd2 infected in human erythrocytes incubated for 50 hrs by SYBR green 1 dye based fluorescence assay; type: functional, cell-based; settings: Dd2, 50 h
Summary of the method: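 Ring-stage sorbitol-synchronised parasites in RPMI 1640 with 10% human serum, 1% ring parasitaemia, 2% final haematocrit; compounds from DMSO stocks in 2-fold serial dilution; 37°C, 5% O2/5% CO2/90% N2, 50 h; lysis buffer with SYBR Green 1, fluorescence Ex 485/Em 530; chloroquine (500 nM) background subtracted, normalised to DMSO (0.05%) wells; nonlinear regression IC50; two independent experiments in duplicate.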

Plasmodium falciparum [2] = experiment: Antiplasmodial activity against pyrimethamine-sensitive Plasmodium falciparum 3D7 infected in human erythrocytes incubated for 50 hrs by SYBR green 1 dye based fluorescence assay; type: functional, cell-based; settings: 3D7, 50 h
Summary of the method: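 Parasites cultured in RPMI 1640 with 10% human serum, erythrocytes at 2% haematocrit, 37°C, 5% O2/5% CO2/90% N2; sorbitol-synchronized rings. DMSO stocks serially 2-fold diluted; 1% ring-infected erythrocytes at 4% haematocrit, 50 h. SYBR Green 1 lysis buffer, fluorescence Ex 485/Em 530; chloroquine (500 nM) background subtracted, normalized to DMSO (0.05%), nonlinear regression IC50; two independent experiments in duplicate.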

[3] = Cytotoxicity against HEK293 cells assessed as decrease in cell viability at 100 uM after 48 hrs by MTT assay; type: toxicity, cell-based; settings: human, hek293, 48 h
Summary of the method: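 HEK-293 in MEM with 10% FBS, seeded 10,000 cells/well, 24 h at 37°C, 5% CO2; treated 1–100 µM in triplicate with DMSO control and doxorubicin reference, 48 h. MTT added 1 h, dried, DMSO dissolved, absorbance 562 nm; IC50 as 50% absorbance reduction versus control, mean ± SD of three independent experiments.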

Plasmodium falciparum [4] = experiment: Potency index, ratio of pyrimethamine IC50 to compound IC50 for pyrimethamine-resistant Plasmodium falciparum Dd2 infected in human erythrocytes; type: functional
Plasmodium falciparum [5] = experiment: Inhibition of trophozoite stage of Plasmodium falciparum DHFR assessed as reduction in NADPH depletion at 50 uM incubated for 30 mins followed by NADPH addition measured for 30 mins at 15 secs interval by UV/Vis spectrophotometric analysis
Summary of the method: (§1)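 Soluble extract from saponin-isolated trophozoites (culture at 15-16% parasitaemia), freeze-thaw, sonication, centrifugation; protein by Bradford. 500 µg extract in 1 ml assay buffer with inhibitor or 0.05% DMSO, 30 min room temperature, spun to remove precipitate; 60 µM NADPH and 50 µM DHA added, A340 decrease read every 15 s for 30 min; slope by linear regression as percent of control, representative experiment.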

Plasmodium falciparum [6] = experiment: Inhibition of trophozoite stage of Plasmodium falciparum DHFR assessed as reduction in NADPH depletion at 25 uM incubated for 30 mins followed by NADPH addition measured for 30 mins at 15 secs interval by UV/Vis spectrophotometric analysis; summary of the method: as §1

| SMILES | IC50 (Plasmodium falciparum [1]) | IC50 (Plasmodium falciparum [2]) | Activity [3] | Ratio IC50 (Plasmodium falciparum [4]) | inhibition (Plasmodium falciparum [5]) | inhibition (Plasmodium falciparum [6]) |
| --- | --- | --- | --- | --- | --- | --- |
| CCn1cc(COc2ccc3cc(Br)ccc3c2)nn1 | 34.2 µM | 23.6 µM | Non-Toxic | – | – | – |
| CCCCCn1cc(COc2ccc3cc(Br)ccc3c2)nn1 | – | 26.2 µM | Non-Toxic | – | – | – |
| CCCn1cc(COc2ccc3ccccc3c2)nn1 | – | 54.5 µM | Non-Toxic | – | – | – |
| CC(C)n1cc(COc2ccc3cc(Br)ccc3c2)nn1 | 24 µM | 21 µM | Non-Toxic | 3 | – | – |
| c1ccc2cc(OCc3cn(C4CCCC4)nn3)ccc2c1 | – | 39 µM | Non-Toxic | – | – | – |
| CCCn1cc(COc2ccc3cc(Br)ccc3c2)nn1 | 36.9 µM | 22.1 µM | Non-Toxic | – | – | – |
| CC(C)n1cc(COc2ccc3ccccc3c2)nn1 | – | 43.5 µM | Non-Toxic | – | – | – |
| CCc1nc(N)nc(N)c1-c1ccc(Cl)cc1 [PYRIMETHAMINE] | 34 µM | 0.047 µM | – | – | 25% | – |
| O=[N+]([O-])c1ccc(Cn2cc(COc3ccc4ccccc4c3)nn2)cc1 | 41.6 µM | 39.6 µM | Non-Toxic | – | – | – |
| Brc1ccc2cc(OCc3cn(C4CCCC4)nn3)ccc2c1 | – | 27.3 µM | Non-Toxic | – | – | – |
| CCn1cc(COc2ccc3ccccc3c2)nn1 | – | 97.5 µM | Non-Toxic | – | – | – |
| C=CCn1cc(COc2ccc3ccccc3c2)nn1 | – | 48.6 µM | Non-Toxic | – | – | – |
| O=C(O)CC[C@H](NC(=O)c1ccc(-n2cc(COc3ccc4cc(Br)ccc4c3)nn2)cc1)C(=O)O | – | 41.5 µM | Non-Toxic | – | – | – |
| CCCCCn1cc(COc2ccc3ccccc3c2)nn1 | – | 46.5 µM | Non-Toxic | – | – | – |
| CC(C)Cn1cc(COc2ccc3ccccc3c2)nn1 | – | 61.5 µM | Non-Toxic | – | – | – |
| CC(C)Cn1cc(COc2ccc3cc(Br)ccc3c2)nn1 | 31 µM | 19.6 µM | Non-Toxic | 3 | – | 41% |
| C=CCn1cc(COc2ccc3cc(Br)ccc3c2)nn1 | – | 21.2 µM | Non-Toxic | – | – | 13% |
| c1ccc2cc(OCc3cn(CCN4CCOCC4)nn3)ccc2c1 | – | 80 µM | Non-Toxic | – | – | – |
| O=[N+]([O-])c1ccc(Cn2cc(COc3ccc4cc(Br)ccc4c3)nn2)cc1 | 13.6 µM | 14.7 µM | Non-Toxic | 3 | – | – |
